In ChEMBL document CHEMBL2150916, “Dual inhibition of γ-oryzanol on cellular melanogenesis: inhibition of tyrosinase activity and reduction of melanogenic gene expression by a protein kinase A-dependent mechanism” (J Nat Prod, 2012) one finds inhibition and Activity data, which are given here for two molecules.

In series [1] the test system is B16-F1. In words: Inhibition of melanin synthesis in mouse B16-F1 cells after 72 hrs by spectrophotometric analysis. Format: functional, cell-based. The gist of the method:
(§1)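 B16F1 cells treated 72 h (3 or 30 μM). After lysis and centrifugation at 12000g, pellets dissolved in 1 N NaOH at 60 °C for 1 h. Absorbance read at 400 nm against a synthetic melanin standard, normalized to Bradford protein. Arbutin positive control. Means ± SE of three independent experiments.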

The test system of series [2] is B16/F1. In words: Inhibition of PKA in mouse B16-F1 cells assessed as decrease of MITF mRNA expression at 3 uM after 72 hrs by RT-PCR analysis. It is filed as cell-based. The method, boiled down: (§2)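 B16F1 cells treated 72 h at 3 μM. Total RNA extracted with Trizol; cDNA made from 2 μg RNA with M-MLV reverse transcriptase and oligo(dT). qPCR run 95 °C 3 min, then 50 cycles of 95 °C 10 s, 56 °C 15 s, 72 °C 20 s, with melting-curve check. Expression calculated relative to cyclophilin. Means ± SE of three independent experiments.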

Series [3] relates to B16-F1. In words: Inhibition of melanin synthesis in mouse B16-F1 cells at 3 uM after 72 hrs by spectrophotometric analysis relative to control. It is filed as functional. The settings on record: B16-F1, 72 h. The gist of the method:
as §1

The subject of series [4] is B16/F1. Description: Inhibition of PKA in mouse B16-F1 cells assessed as effect on ERK2 phosphorylation at 3 uM after 72 hrs by immunoblotting. It is filed as cell-based.
The subject of series [5] is B16-F1. Description: Inhibition of melanin synthesis in mouse B16-F1 cells at 30 uM after 72 hrs by spectrophotometric analysis relative to control. It is filed as functional. The settings on record: B16-F1, 72 h. The method, boiled down: as §1
In series [6] the test system is B16/F1. Description: Inhibition of PKA in mouse B16-F1 cells assessed as decrease of MITF protein expression at 3 uM after 72 hrs by immunoblotting relative to control. Format: cell-based. The method, boiled down:
(§3)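 B16F1 cells treated 72 h at 3 μM. 40 μg total protein (Bradford) run on 10% SDS-PAGE and transferred to nitrocellulose. Blocked in TBS with 5% nonfat milk and 0.1% Tween 20. Probed with primary antibodies plus HRP secondaries and read by chemiluminescence. Band densities normalized to α-tubulin. Means ± SE of three independent experiments.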

In series [7] the test system is B16/F1. In words: Inhibition of PKA in mouse B16-F1 cells assessed as effect on ERK2 mRNA expression at 3 uM after 72 hrs by RT-PCR analysis. It is filed as cell-based.
Series [8] relates to B16-F1. In words: Inhibition of melanin synthesis in mouse B16-F1 cells at 30 uM after 30 mins by Fontana-Masson staining. It is filed as functional, cell-based. Particulars: in the assay text read “after 72 hrs” for “after 30 mins”. The method, boiled down: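 B16F1 cells on slides treated with 30 μM, fixed in 4% paraformaldehyde for 30 min at room temperature. Melanin stained by Fontana−Masson (ammoniacal silver, gold chloride, sodium thiosulfate).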

Series [9] can be described thus: Cytotoxicity against mouse B16-F1 cells at 5 mM. It is filed as cell-based. The settings on record: b16-f1, 5000 µM.
For series [10], the target named is T1, Tyrosinase (Mus musculus) (UniProt P11344).
T1 sequence (whole entry): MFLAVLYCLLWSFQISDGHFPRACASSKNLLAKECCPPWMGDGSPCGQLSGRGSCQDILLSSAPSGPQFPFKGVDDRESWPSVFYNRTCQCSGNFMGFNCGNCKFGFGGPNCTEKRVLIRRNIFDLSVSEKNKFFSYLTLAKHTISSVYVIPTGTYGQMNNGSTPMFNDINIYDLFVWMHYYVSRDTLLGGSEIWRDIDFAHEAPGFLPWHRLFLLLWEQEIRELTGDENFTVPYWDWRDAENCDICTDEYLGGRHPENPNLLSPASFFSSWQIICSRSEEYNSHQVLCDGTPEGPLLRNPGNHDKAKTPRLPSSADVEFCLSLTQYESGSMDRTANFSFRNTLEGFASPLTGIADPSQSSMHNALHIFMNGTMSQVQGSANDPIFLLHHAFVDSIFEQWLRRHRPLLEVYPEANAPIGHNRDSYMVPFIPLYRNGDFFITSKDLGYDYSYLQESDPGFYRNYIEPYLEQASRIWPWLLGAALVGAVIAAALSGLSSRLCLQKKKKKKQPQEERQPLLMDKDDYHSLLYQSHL
In words: Inhibition of tyrosinase in mouse B16-F1 cells using L-DOPA as substrate at 30 uM after 72 hrs. It is filed as cell-based. The gist of the method:
(§4)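 B16F1 cells treated 72 h with 3 or 30 μM. Cells lysed in 1% Triton X-100/PBS pH 6.8 and spun at 12000g, 4 °C. Supernatant mixed with 0.1% (w/v) L-DOPA; A475 followed over the first 2 h and normalized to total protein. Means ± SE of three independent experiments.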

The test system of series [11] is B16/F1. In words: Inhibition of PKA in mouse B16-F1 cells assessed as decrease of TRP-1 mRNA expression at 3 uM after 72 hrs by RT-PCR analysis relative to control. Format: cell-based. The method, boiled down: as §2
For series [12], the system named is B16/F1. In words: Inhibition of PKA in mouse B16-F1 cells assessed as decrease of MC1R mRNA expression at 3 uM after 72 hrs by RT-PCR analysis. Format: cell-based.
The test system of series [13] is B16/F1. Description: Inhibition of PKA in mouse B16-F1 cells assessed as decrease of dopachrome tautomerase mRNA expression at 3 uM after 72 hrs by RT-PCR analysis. Format: cell-based. The method, boiled down: as §2
The subject of series [14] is B16/F1. Description: Inhibition of PKA in mouse B16-F1 cells assessed as decrease of dopachrome tautomerase protein expression at 3 uM after 72 hrs by immunoblotting relative to control. It is filed as cell-based. The method, boiled down:
as §3

The target of series [15] is T1, Tyrosinase (Mus musculus). In words: Inhibition of tyrosinase in mouse B16-F1 cells using L-DOPA as substrate at 3 uM after 72 hrs. It is filed as cell-based. The gist of the method:
as §4

Series [16] deals with B16/F1. Description: Inhibition of PKA in mouse B16-F1 cells assessed as decrease of TRP-1 mRNA expression at 3 uM after 72 hrs by RT-PCR analysis. Format: cell-based. The gist of the method: as §2
Series [17] deals with B16/F1. In words: Inhibition of PKA in mouse B16-F1 cells assessed as decrease of MITF promoter- dependent paired-box 3 mRNA expression at 3 uM after 72 hrs […]. It is filed as cell-based. The gist of the method:
(§5)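 Two-color oligonucleotide microarray on Mouse OneArray chips, comparing untreated and treated (3 μM) B16F1 cells labelled with Cy3/Cy5-dUTP. RNA extracted with RNAiso Plus and further purified. Arrays scanned and probe-level expression values computed.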

The subject of series [18] is B16/F1. Description: Inhibition of PKA in mouse B16-F1 cells assessed as decrease of CREB mRNA expression at 3 uM after 72 hrs by […]. It is filed as cell-based. The gist of the method:
as §5

Series [19] deals with B16/F1. Description: Inhibition of PKA in mouse B16-F1 cells assessed as decrease of phosphorylated CREB expression at 3 uM after 72 hrs by immunoblotting. Format: cell-based. The gist of the method:
as §3

In series [20] the test system is B16/F1. Description: Inhibition of PKA in mouse B16-F1 cells assessed as decrease of TRP-1 protein expression at 3 uM after 72 hrs by immunoblotting relative to control. Format: cell-based. The gist of the method:
as §3

The subject of series [21] is B16/F1. Description: Inhibition of PKA in mouse B16-F1 cells assessed as decrease of MITF mRNA expression at 3 uM after 72 hrs by RT-PCR analysis relative to control. Format: cell-based. The method, boiled down:
as §2

Series [22] concerns the target T2, Tyrosinase (Agaricus bisporus) (UniProt O42713).
T2 sequence (whole entry): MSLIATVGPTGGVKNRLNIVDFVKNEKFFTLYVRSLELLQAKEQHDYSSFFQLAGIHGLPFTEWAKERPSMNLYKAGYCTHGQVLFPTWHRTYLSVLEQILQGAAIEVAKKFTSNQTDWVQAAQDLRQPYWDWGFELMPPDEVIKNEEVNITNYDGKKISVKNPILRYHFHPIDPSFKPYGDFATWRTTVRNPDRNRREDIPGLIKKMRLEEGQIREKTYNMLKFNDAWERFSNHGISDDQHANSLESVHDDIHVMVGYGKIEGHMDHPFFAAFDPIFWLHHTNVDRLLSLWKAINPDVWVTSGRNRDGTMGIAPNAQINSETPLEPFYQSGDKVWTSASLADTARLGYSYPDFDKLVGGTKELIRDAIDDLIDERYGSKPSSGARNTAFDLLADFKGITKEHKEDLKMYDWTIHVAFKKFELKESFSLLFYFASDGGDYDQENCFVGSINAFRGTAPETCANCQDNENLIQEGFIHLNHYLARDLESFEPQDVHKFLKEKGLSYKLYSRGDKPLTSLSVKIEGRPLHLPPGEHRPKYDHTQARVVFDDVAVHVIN
In words: Inhibition of mushroom tyrosinase after 20 mins. The gist of the method:
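Mushroom tyrosinase in 0.1 M phosphate buffer with 0.03% (w/v) tyrosine as substrate, incubated 37 °C for 20 min. OD read at 492 nm; inhibition % = (1 − sample/control OD492) × 100. Arbutin positive control.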

Series [23] has as its system B16/F1. In words: Inhibition of PKA in mouse B16-F1 cells assessed as decrease of MITF promoter- dependent sex-determining region Y-box 10 mRNA expression at 3 uM after 72 hrs by […]. Format: cell-based. The gist of the method: as §5
Series [24] has as its system B16/F1. In words: Inhibition of PKA in mouse B16-F1 cells assessed as decrease of MITF promoter- dependent lymphoid enhancer factor mRNA expression at 3 uM after 72 hrs by […]. It is filed as cell-based. The gist of the method:
as §5

Series [25] relates to B16/F1. Description: Inhibition of PKA in mouse B16-F1 cells assessed as decrease of intracellular cAMP level at 3 uM after 72 hrs by colorimetric competitive immunoassay. It is filed as cell-based. The gist of the method:
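Cellular cAMP in B16F1 cells after 72 h at 3 μM, measured by colorimetric competitive immunoassay kit. Means ± SE of three independent experiments.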

Series [26] concerns B16/F1. Description: Inhibition of PKA in mouse B16-F1 cells assessed as decrease of dopachrome tautomerase mRNA expression at 3 uM after 72 hrs by RT-PCR analysis relative to control. It is filed as cell-based. The method, boiled down:
as §2

Series [27] is described as follows: Cytotoxicity against mouse B16-F1 cells. It is filed as cell-based. The method, boiled down:
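MTT assay on B16F1 murine melanoma cells tested over 300−0.03 μM. Cells grown in DMEM with 10% FBS and 1% penicillin/streptomycin at 37 °C, 5% CO2.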

Structures are written as SMILES. Activity calls are given as the source filed them. No cut-off for these calls is given here.

As to `COc1cc(/C=C/C(=O)O[C@H]2CC[C@]34C[C@]35CC[C@]3(C)[C@@H]([C@H](C)CCC=C(C)C)CC[C@@]3(C)[C@@H]5CC[C@H]4C2(C)C)ccc1O` [GAMMA ORYZANOL], the inhibition entry is “Dose-dependent effect” in series [1]; 90% in series [2]; 64% in [6]; 26% in [10]; 69% in series [11]; 56% in series [12]. For the same molecule, the inhibition in [13] worked out at 56%; in series [14] it was 92%; in series [15] it was 29%; in [16] it was 94%; in series [17], 29%; in [18] it was 28%. The inhibition is 57% in series [19]; 82% in [20]; 59% in series [21]; “Dose-dependent effect” in series [22]; 90% in series [23]; 40% in [24]. The inhibition in [25] was 13%; in [26], 51%. In series [3], this molecule had an inhibition at 3 µM of 13%. The inhibition result in series [4] and in series [7] was “inactive” throughout. This molecule registered an inhibition at 30 µM in [5] of 28%. The inhibition result in series [8] is “Active”. The Activity entry in [9] is “Non-toxic”.

For `OC[C@H]1O[C@@H](Oc2ccc(O)cc2)[C@H](O)[C@@H](O)[C@@H]1O` [ARBUTIN], the Activity result in series [27] is reported as “Toxic”. For the same molecule, the inhibition entry in [22] was “Active”.
